How the values were obtained:
male CD‐1 mice = assay: T‐maze continuous alternation task, MK‐801‐induced memory impairment; type: in vivo, mouse; conditions: for time spent in the T‐maze vs. MK‐801/vehicle‐treated group: P > 0.05
Summary of the method: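 Male CD-1 mice (about 28 g) on a reversed light cycle, tested in the dark phase in an enclosed, elevated T-maze under dim light (10 lux). MK-801 s.c. 30 min pre-test; test compound (0.1–75 mg·kg−1 p.o., Natrosol/Tween vehicle) given just after it. 14 trials in 14 min; mice completing <50% excluded. Reversal scaled: saline/vehicle 100%, MK-801/vehicle 0%. Kruskal–Wallis, Dunn's.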

cGMP in the PFC of mice = assay: Determination of cGMP in mouse prefrontal cortex; type: in vivo; conditions: 30 min after p.o. administration, highest dose tested, P < 0.05
Summary of the method: (§1)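 Adult male CD-1 mice, n = 8/group, dosed p.o. with vehicle (0.5% Natrosol, 0.01% Tween-80) or test compound. Killed by focused microwave brain irradiation 30 min later. PFC homogenized and centrifuged in 0.5 N HCl; supernatant assayed by ELISA. Detection limits: cGMP 0.02, cAMP 0.03 pmol·mg−1 tissue. One-way ANOVA, Dunnett's.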

cAMP in the PFC of mice = assay: Determination of cAMP in mouse prefrontal cortex; type: in vivo; conditions: 30 min after p.o. administration, highest dose tested, P < 0.05
Summary of the method: as §1

[1] = system: synaptic transmission in acute slices of the rat PFC; assay: Extracellular field potential; type: cell-based
Summary of the method: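 PFC slices from male Sprague Dawley rats aged 5–6 weeks, cut in ice-cold ACSF (pH 7.4, 95% O2/5% CO2). Layer V fEPSPs (prelimbic/infralimbic) evoked by 100 μs pulses every 30 s to layers II–III. Drugs from DMSO, 0.05% final, applied 30–60 min after 30 min baseline. Amplitude as % of last 10 min baseline; 3–14 slices/group; paired t-test.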

male Lister‐hooded rats = assay: 5‐choice serial reaction time task; type: in vivo, rat
Summary of the method: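 Food-restricted rats held at about 85% of free-feeding weight. Trained to criterion: ≥50 correct trials, ≥70% accuracy, ≤20% omissions (SD 0.7 s, ITI 5 s, LH 5 s). Ten challenge sessions with SD cut from 700 to 500 ms. Upper and lower 15% by mean accuracy taken as high/low performers, n = 9. Test compound in saline given i.p. 10 min pre-test. Repeated-measures ANOVA, Dunnett's.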

[2] = high‐performing rats, 3 mg·kg^−1, mean ± SEM
[3] = high‐performing rats, 6 mg·kg^−1, mean ± SEM
[4] = low‐performing rats, 3 mg·kg^−1, mean ± SEM
[5] = low‐performing rats, 6 mg·kg^−1, mean ± SEM

CN1C(=O)c2c(nn(Cc3ccc(-c4cccc(F)n4)cc3)c2Nc2ccccc2)N2C1=N[C@@H]1CCC[C@@H]12 [ITI‐214]
change in alternation of MK‐801‐treated mice (male CD‐1 mice; ITI‐214 0.1 mg·kg^−1 p.o., MK‐801 0.1 mg·kg^−1 s.c.): 0% | change in alternation of MK‐801‐treated mice (male CD‐1 mice; ITI‐214 1 mg·kg^−1 p.o., MK‐801 0.1 mg·kg^−1 s.c.): 13% | effect on alternation performance of MK‐801‐treated mice (male CD‐1 mice; ITI‐214 1 mg·kg^−1 p.o., P < 0.05 vs. MK‐801): statistically significant | change in alternation of MK‐801‐treated mice (male CD‐1 mice; ITI‐214 3 mg·kg^−1 p.o., MK‐801 0.1 mg·kg^−1 s.c.): 12% | effect on alternation performance of MK‐801‐treated mice (male CD‐1 mice; ITI‐214 3 mg·kg^−1 p.o., P = 0.059 vs. MK‐801): trend towards a significant effect | change in alternation of MK‐801‐treated mice (male CD‐1 mice; ITI‐214 10 mg·kg^−1 p.o., MK‐801 0.1 mg·kg^−1 s.c.): 10% | change in alternation of MK‐801‐treated mice (male CD‐1 mice; ITI‐214 30 mg·kg^−1 p.o., MK‐801 0.1 mg·kg^−1 s.c.): 7% | change in alternation of MK‐801‐treated mice (male CD‐1 mice; ITI‐214 75 mg·kg^−1 p.o., MK‐801 0.1 mg·kg^−1 s.c.): 2% | recovery in cognitive performance (male CD‐1 mice; mice, ITI‐214 0.1 mg·kg^−1 p.o., MK‐801 0.1 mg·kg^−1 s.c.): 1% | recovery in cognitive performance (male CD‐1 mice; mice, ITI‐214 1 mg·kg^−1 p.o., MK‐801 0.1 mg·kg^−1 s.c.): 57% | recovery in cognitive performance (male CD‐1 mice; mice, ITI‐214 3 mg·kg^−1 p.o., MK‐801 0.1 mg·kg^−1 s.c.): 51% | recovery in cognitive performance (male CD‐1 mice; mice, ITI‐214 10 mg·kg^−1 p.o., MK‐801 0.1 mg·kg^−1 s.c.): 45% | recovery in cognitive performance (male CD‐1 mice; mice, ITI‐214 30 mg·kg^−1 p.o., MK‐801 0.1 mg·kg^−1 s.c.): 32% | recovery in cognitive performance (male CD‐1 mice; mice, ITI‐214 75 mg·kg^−1 p.o., MK‐801 0.1 mg·kg^−1 s.c.): 11% | time spent in the T‐maze vs. MK‐801/vehicle‐treated group (male CD‐1 mice; mice, ITI‐214 0.1–75 mg·kg^−1 p.o.): did not change | maximal effect, recovery in the cognitive function (male CD‐1 mice; mice, ITI‐214 p.o., MK‐801 0.1 mg·kg^−1): approximately 57% | PFC cGMP vs. vehicle (cGMP in the PFC of mice): significant increase | PFC cAMP vs. vehicle (cAMP in the PFC of mice): significant increase | effect on fEPSP amplitude, compound alone ([1]; ITI‐214 per se): did not show any effects per se | effect on forskolin‐induced fEPSP amplitude with activated PDE1 ([1]; forskolin + thapsigargin + ITI‐214): rescued the reduced fEPSPs amplitudes

C[C@]12N[C@H](Cc3ccccc31)c1ccccc12 [MK‐801]
overall time spent to complete the T‐maze task vs. control group (male CD‐1 mice; mice, MK‐801 0.075 mg·kg^−1 s.c., Figure S1a (SKF38393 study)): reduced | spontaneous alternation vs. vehicle‐injected mice (male CD‐1 mice; mice, MK‐801 0.075 mg·kg^−1 s.c., P < 0.05): significant reduction | overall time spent to complete the T‐maze task vs. control group (male CD‐1 mice; mice, MK‐801 0.1 mg·kg^−1 s.c., Figure S1b (ITI‐214 study)): reduced | reduction of spontaneous alternation vs. vehicle‐injected mice (male CD‐1 mice; mice, MK‐801 0.1 mg·kg^−1 s.c., P < 0.05): ~23%

Oc1cc2c(cc1O)C(c1ccccc1)CNCC2 (stereo not drawn) [SKF38393]
recovery in the cognitive performance (male CD‐1 mice; mice, SKF38393 4 mg·kg^−1 s.c., MK‐801 0.075 mg·kg^−1 s.c.): 67% | recovery in the cognitive performance (male CD‐1 mice; mice, SKF38393 8 mg·kg^−1 s.c., MK‐801 0.075 mg·kg^−1 s.c.): 43% | effect on MK‐801‐induced deficits in spontaneous alternation (male CD‐1 mice; mice, SKF38393 8 mg·kg^−1 s.c., P > 0.05 vs. MK‐801 and vehicle): ineffective | time spent in the T‐maze vs. MK‐801/vehicle‐treated group (male CD‐1 mice; mice, SKF38393 2, 4, 8 mg·kg^−1 s.c.): did not change | effect on MK‐801‐induced deficits in spontaneous alternation (male CD‐1 mice; mice, SKF38393 2 and 4 mg·kg^−1 s.c., P < 0.05 vs. MK‐801): improved | maximal effect, recovery in the cognitive function (male CD‐1 mice; mice, SKF38393 s.c., MK‐801 0.075 mg·kg^−1): approximately 67% | Correct latency (male Lister‐hooded rats; [2]): 0.79 ± 0.02 s | Omissions (male Lister‐hooded rats; [2]): 11.24 ± 2.64 n | Perseverative responses (male Lister‐hooded rats; [2]): 0.94 ± 0.26 n | Premature responses (male Lister‐hooded rats; [2]): 3.17 ± 0.72% | Reward latency (male Lister‐hooded rats; [2]): 1.24 ± 0.06 s | Correct latency (male Lister‐hooded rats; [3]): 0.83 ± 0.03 s | Omissions (male Lister‐hooded rats; [3]): 21.65 ± 2.98 n | Perseverative responses (male Lister‐hooded rats; [3]): 1.06 ± 0.27 n | Premature responses (male Lister‐hooded rats; [3]): 1.97 ± 0.69 % | Reward latency (male Lister‐hooded rats; [3]): 1.27 ± 0.06 s | enhancement of accuracy (male Lister‐hooded rats; high‐performing rats, SKF38393 3 or 6 mg·kg^−1 i.p., P > 0.05): but not high‐performing rats | Correct latency (male Lister‐hooded rats; [4]): 0.77 ± 0.02 s | Omissions (male Lister‐hooded rats; [4]): 10.61 ± 1.70 n | Perseverative responses (male Lister‐hooded rats; [4]): 0.83 ± 0.26 n | Premature responses (male Lister‐hooded rats; [4]): 3.06 ± 0.27 % | Reward latency (male Lister‐hooded rats; [4]): 1.21 ± 0.04 s | Correct latency (male Lister‐hooded rats; [5]): 0.85 ± 0.03 s | Omissions (male Lister‐hooded rats; [5]): 17.74 ± 2.58 n | Perseverative responses (male Lister‐hooded rats; [5]): 0.67 ± 0.20 n | Premature responses (male Lister‐hooded rats; [5]): 2.15 ± 0.49 % | Reward latency (male Lister‐hooded rats; [5]): 1.31 ± 0.06 s | effect on synaptic transmission (fEPSP amplitude) ([1]; SKF38393): increased synaptic transmission

C=C[C@@]1(C)CC(=O)[C@]2(O)[C@@]3(C)[C@@H](O)CCC(C)(C)[C@@H]3[C@H](O)[C@H](OC(C)=O)[C@@]2(C)O1 [forskolin]
effect on fEPSPs ([1]; forskolin 0.1, 1, 10 μM): increased fEPSPs concentration‐dependently

C/C=C(/C)C(=O)O[C@H]1C(C)=C2[C@H]([C@@H]1OC(=O)CCCCCCC)[C@@](C)(OC(C)=O)C[C@H](OC(=O)CCC)[C@@]1(O)[C@H]2OC(=O)[C@@]1(C)O [thapsigargin]
effect on forskolin‐induced fEPSP amplitude ([1]; forskolin + thapsigargin (PDE1 activated via Ca^2+/calmodulin)): reduced fEPSPs amplitudes
